Results on eight molecules are retold here after ChEMBL document CHEMBL1138520, “Molecular and conformational determinants of pituitary adenylate cyclase-activating polypeptide (PACAP) for activation of the PAC1 receptor” (J Med Chem, 2009).

The target in test [1] is T1, Pituitary adenylate cyclase-activating polypeptide type I receptor (Homo sapiens, UniProt P41586). Nature of the test: Agonist activity at human recombinant PAC1 receptor expressed in CHO cells assessed as PACAP38-induced calcium mobilization at 1 uM by FLIPR assay relative to PACAP38. Type of test: functional, cell-based. A general note: Calcium flux is commonly read through the fluorescence of an indicator in the cells.
Target sequence in this assay (P41586 21-468 limits assumed): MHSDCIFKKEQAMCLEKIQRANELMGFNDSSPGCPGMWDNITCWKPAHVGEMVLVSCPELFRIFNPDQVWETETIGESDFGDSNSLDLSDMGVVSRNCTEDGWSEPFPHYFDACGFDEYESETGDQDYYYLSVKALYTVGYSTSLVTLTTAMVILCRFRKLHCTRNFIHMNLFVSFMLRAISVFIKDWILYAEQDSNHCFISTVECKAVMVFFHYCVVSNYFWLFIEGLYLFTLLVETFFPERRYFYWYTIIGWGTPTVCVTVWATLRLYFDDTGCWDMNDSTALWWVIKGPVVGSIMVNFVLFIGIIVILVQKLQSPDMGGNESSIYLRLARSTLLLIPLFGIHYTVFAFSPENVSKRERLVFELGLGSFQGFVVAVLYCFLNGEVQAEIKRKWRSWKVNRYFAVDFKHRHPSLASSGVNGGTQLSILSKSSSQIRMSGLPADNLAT

For test [2], the target named is T1, Pituitary adenylate cyclase-activating polypeptide type I receptor. Nature of the test: Agonist activity at human recombinant PAC1 receptor expressed in CHO cells assessed as PACAP38-induced calcium mobilization at 1 uM by FLIPR assay. The class given is functional, cell-based.
Target sequence in this assay (P41586 whole entry): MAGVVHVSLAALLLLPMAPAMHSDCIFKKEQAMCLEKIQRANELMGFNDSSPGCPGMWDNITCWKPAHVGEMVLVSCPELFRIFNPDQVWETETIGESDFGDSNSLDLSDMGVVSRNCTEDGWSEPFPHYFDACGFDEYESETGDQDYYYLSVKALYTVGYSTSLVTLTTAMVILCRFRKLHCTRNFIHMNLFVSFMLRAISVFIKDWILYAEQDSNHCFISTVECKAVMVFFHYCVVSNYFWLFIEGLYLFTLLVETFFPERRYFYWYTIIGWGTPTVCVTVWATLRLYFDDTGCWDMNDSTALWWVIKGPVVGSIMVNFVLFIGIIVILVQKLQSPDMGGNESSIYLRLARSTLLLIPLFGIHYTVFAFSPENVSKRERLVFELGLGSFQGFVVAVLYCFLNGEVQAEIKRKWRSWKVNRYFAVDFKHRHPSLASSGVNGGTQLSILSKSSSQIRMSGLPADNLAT
Test [3] has the same target. Nature of the test: Displacement of [125I]Ac-PACAP27 from human recombinant PAC1 receptor expressed in CHO cells by gamma- counter. The class given is cell-based.
Target sequence in this assay (P41586 whole entry): as above
For test [4] the target is unchanged. Briefly: Antagonist activity at human recombinant PAC1 receptor expressed in CHO cells assessed as reduction in PACAP38-induced calcium mobilization by FLIPR assay. Type of test: functional, cell-based. The note with it: read-out: pA2 (converted). The method in brief: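 PAC1-CHO cells were loaded with fluo-4 and preincubated 15 min with antagonist at 0.1, 1 or 10 µM. PACAP38 concentration-response curves for calcium mobilization were then recorded. pA2 was estimated by Schild plot from concentration ratios; 4-10 independent assays in duplicate.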
Target sequence in this assay (P41586 whole entry): as above

Active and inactive are the calls of the source. The calls are words filed in the database; no cut-off is given here. Where a SMILES comes first, the peptide text is derived from it. [ ]: non-standard residue; d: D form. ξ: configuration not given here. ξTiq(1-COOH) = O=C(O)C1NCCc2ccccc21; ξDisc = O=C(O)C1NCc2ccccc21

For orientation: IC50 means the concentration at which inhibition is half-maximal. In the case of `CC[C@H](C)[C@H](NC(=O)CNC(=O)[C@H](CC(=O)O)NC(=O)[C@H](CO)NC(=O)[C@@H](N)Cc1cnc[nH]1)C(=O)N1Cc2ccccc2C1C(=O)N[C@H](C(=O)N[C@@H](CC(=O)O)C(=O)N[C@@H](CO)C(=O)N[C@@H](Cc1ccc(O)cc1)C(=O)N[C@@H](CO)C(=O)N[C@@H](CCCNC(=N)N)C(=O)N[C@@H](Cc1ccc(O)cc1)C(=O)N[C@@H](CCCNC(=N)N)C(=O)N[C@@H](CCCCN)C(=O)N[C@@H](CCC(N)=O)C(=O)N[C@@H](CCSC)C(=O)N[C@@H](C)C(=O)N[C@H](C(=O)N[C@@H](CCCCN)C(=O)N[C@@H](CCCCN)C(=O)N[C@@H](Cc1ccc(O)cc1)C(=O)N[C@@H](CC(C)C)C(=O)N[C@@H](C)C(=O)N[C@@H](C)C(=O)N[C@H](C(=O)N[C@@H](CC(C)C)C(=O)NCC(=O)N[C@@H](CCCCN)C(=O)N[C@@H](CCCNC(=N)N)C(=O)N[C@@H](Cc1ccc(O)cc1)C(=O)N[C@@H](CCCCN)C(=O)N[C@@H](CCC(N)=O)C(=O)N[C@@H](CCCNC(=N)N)C(=O)N[C@H](C(=O)N[C@@H](CCCCN)C(=O)N[C@@H](CC(N)=O)C(=O)N[C@@H](CCCCN)C(N)=O)C(C)C)C(C)C)C(C)C)[C@@H](C)O` (stereo partly specified) (H-HSDGI[ξDisc]TDSYSRYRKQMAVKKYLAAVLGKRYKQRVKNK-NH2), the Emax entry in test [1] was “inactive”. In test [2], the EC50 result was “Not Active”. In addition, in test [3], the IC50 is 1.75 µM.
In the case of `CC[C@H](C)[C@H](NC(=O)CNC(=O)[C@H](CC(=O)O)NC(=O)[C@H]1CCCN1C(=O)[C@@H](N)Cc1cnc[nH]1)C(=O)N[C@@H](Cc1ccccc1)C(=O)N[C@H](C(=O)N[C@@H](CC(=O)O)C(=O)N[C@@H](CO)C(=O)N[C@@H](Cc1ccc(O)cc1)C(=O)N[C@@H](CO)C(=O)N[C@@H](CCCNC(=N)N)C(=O)N[C@@H](Cc1ccc(O)cc1)C(=O)N[C@@H](CCCNC(=N)N)C(=O)N[C@@H](CCCCN)C(=O)N[C@@H](CCC(N)=O)C(=O)N[C@@H](CCSC)C(=O)N[C@@H](C)C(=O)N[C@H](C(=O)N[C@@H](CCCCN)C(=O)N[C@@H](CCCCN)C(=O)N[C@@H](Cc1ccc(O)cc1)C(=O)N[C@@H](CC(C)C)C(=O)N[C@@H](C)C(=O)N[C@@H](C)C(=O)N[C@H](C(=O)N[C@@H](CC(C)C)C(N)=O)C(C)C)C(C)C)[C@@H](C)O`, the Emax entry in test [1] was “inactive”. The EC50 entry in test [2] is recorded as “Not Active”. Moreover, in test [3], the half-maximal inhibitory concentration (IC50) worked out at 0.268 µM.
Taken in the same sequence, the figures for `CC[C@H](C)[C@H](NC(=O)CNC(=O)[C@H](CC(=O)O)NC(=O)[C@H](CO)NC(=O)[C@@H](N)Cc1cnc[nH]1)C(=O)N1CCc2ccccc2C1C(=O)N[C@H](C(=O)N[C@@H](CC(=O)O)C(=O)N[C@@H](CO)C(=O)N[C@@H](Cc1ccc(O)cc1)C(=O)N[C@@H](CO)C(=O)N[C@@H](CCCNC(=N)N)C(=O)N[C@@H](Cc1ccc(O)cc1)C(=O)N[C@@H](CCCNC(=N)N)C(=O)N[C@@H](CCCCN)C(=O)N[C@@H](CCC(N)=O)C(=O)N[C@@H](CCSC)C(=O)N[C@@H](C)C(=O)N[C@H](C(=O)N[C@@H](CCCCN)C(=O)N[C@@H](CCCCN)C(=O)N[C@@H](Cc1ccc(O)cc1)C(=O)N[C@@H](CC(C)C)C(=O)N[C@@H](C)C(=O)N[C@@H](C)C(=O)N[C@H](C(=O)N[C@@H](CC(C)C)C(N)=O)C(C)C)C(C)C)[C@@H](C)O` (stereo partly specified) were “inactive”, “Not Active” and 2.59 µM.
As for `CC[C@H](C)[C@H](NC(=O)CNC(=O)[C@H](CC(=O)O)NC(=O)[C@H]1CCCN1C(=O)[C@@H](N)Cc1cnc[nH]1)C(=O)N[C@@H](Cc1ccccc1)C(=O)N[C@H](C(=O)N[C@@H](CC(=O)O)C(=O)N[C@@H](CO)C(=O)N[C@@H](Cc1ccc(O)cc1)C(=O)N[C@@H](CO)C(=O)N[C@@H](CCCNC(=N)N)C(=O)N[C@@H](Cc1ccc(O)cc1)C(=O)N[C@@H](CCCNC(=N)N)C(=O)N[C@@H](CCCCN)C(=O)N[C@@H](CCC(N)=O)C(=O)N[C@@H](CCSC)C(=O)N[C@@H](C)C(=O)N[C@H](C(=O)N[C@@H](CCCCN)C(=O)N[C@@H](CCCCN)C(=O)N[C@@H](Cc1ccc(O)cc1)C(=O)N[C@@H](CC(C)C)C(=O)N[C@@H](C)C(=O)N[C@@H](C)C(=O)N[C@H](C(=O)N[C@@H](CC(C)C)C(=O)NCC(=O)N[C@@H](CCCCN)C(=O)N[C@@H](CCCNC(=N)N)C(=O)N[C@@H](Cc1ccc(O)cc1)C(=O)N[C@@H](CCCCN)C(=O)N[C@@H](CCC(N)=O)C(=O)N[C@@H](CCCNC(=N)N)C(=O)N[C@H](C(=O)N[C@@H](CCCCN)C(=O)N[C@@H](CC(N)=O)C(=O)N[C@@H](CCCCN)C(N)=O)C(C)C)C(C)C)C(C)C)[C@@H](C)O`, the Emax entry in test [1] was “inactive”. Also, in test [4], the Kb is 0.0355 µM. For the same molecule, the EC50 result in test [2] is reported as “Not Active”. The IC50 in test [3] is 0.0763 µM.
As for `CC[C@H](C)[C@H](NC(=O)CNC(=O)[C@H](CC(=O)O)NC(=O)[C@H](CO)NC(=O)[C@@H](N)Cc1cnc[nH]1)C(=O)N(C)[C@@H](Cc1ccccc1)C(=O)N[C@H](C(=O)N[C@@H](CC(=O)O)C(=O)N[C@@H](CO)C(=O)N[C@@H](Cc1ccc(O)cc1)C(=O)N[C@@H](CO)C(=O)N[C@@H](CCCNC(=N)N)C(=O)N[C@@H](Cc1ccc(O)cc1)C(=O)N[C@@H](CCCNC(=N)N)C(=O)N[C@@H](CCCCN)C(=O)N[C@@H](CCC(N)=O)C(=O)N[C@@H](CCSC)C(=O)N[C@@H](C)C(=O)N[C@H](C(=O)N[C@@H](CCCCN)C(=O)N[C@@H](CCCCN)C(=O)N[C@@H](Cc1ccc(O)cc1)C(=O)N[C@@H](CC(C)C)C(=O)N[C@@H](C)C(=O)N[C@@H](C)C(=O)N[C@H](C(=O)N[C@@H](CC(C)C)C(N)=O)C(C)C)C(C)C)[C@@H](C)O`, the Emax entry in test [1] was “inactive”. Also, in test [2], the EC50 result is recorded as “Not Active”. Besides, the half-inhibitory concentration (IC50) in test [3] is 3.15 µM.
Taken in the same sequence, the figures for `CC[C@H](C)[C@H](NC(=O)CNC(=O)[C@H](CC(=O)O)NC(=O)[C@H](CO)NC(=O)[C@@H](N)Cc1cnc[nH]1)C(=O)N1CCc2ccccc2C1C(=O)N[C@H](C(=O)N[C@@H](CC(=O)O)C(=O)N[C@@H](CO)C(=O)N[C@@H](Cc1ccc(O)cc1)C(=O)N[C@@H](CO)C(=O)N[C@@H](CCCNC(=N)N)C(=O)N[C@@H](Cc1ccc(O)cc1)C(=O)N[C@@H](CCCNC(=N)N)C(=O)N[C@@H](CCCCN)C(=O)N[C@@H](CCC(N)=O)C(=O)N[C@@H](CCSC)C(=O)N[C@@H](C)C(=O)N[C@H](C(=O)N[C@@H](CCCCN)C(=O)N[C@@H](CCCCN)C(=O)N[C@@H](Cc1ccc(O)cc1)C(=O)N[C@@H](CC(C)C)C(=O)N[C@@H](C)C(=O)N[C@@H](C)C(=O)N[C@H](C(=O)N[C@@H](CC(C)C)C(=O)NCC(=O)N[C@@H](CCCCN)C(=O)N[C@@H](CCCNC(=N)N)C(=O)N[C@@H](Cc1ccc(O)cc1)C(=O)N[C@@H](CCCCN)C(=O)N[C@@H](CCC(N)=O)C(=O)N[C@@H](CCCNC(=N)N)C(=O)N[C@H](C(=O)N[C@@H](CCCCN)C(=O)N[C@@H](CC(N)=O)C(=O)N[C@@H](CCCCN)C(N)=O)C(C)C)C(C)C)C(C)C)[C@@H](C)O` (stereo partly specified) (H-HSDGI[ξTiq(1-COOH)]TDSYSRYRKQMAVKKYLAAVLGKRYKQRVKNK-NH2) were “inactive”, “Not Active” and 1.55 µM.
For the molecule `CSCC[C@H](NC(=O)[C@H](CCC(N)=O)NC(=O)[C@H](CCCCN)NC(=O)[C@H](CCCNC(=N)N)NC(=O)[C@H](Cc1ccc(O)cc1)NC(=O)[C@H](CCCNC(=N)N)NC(=O)[C@H](CO)NC(=O)[C@H](Cc1ccc(O)cc1)NC(=O)[C@H](CO)NC(=O)[C@H](CC(=O)O)NC(=O)[C@@H](NC(=O)[C@@H](N)Cc1ccccc1)[C@@H](C)O)C(=O)N[C@@H](C)C(=O)N[C@H](C(=O)N[C@@H](CCCCN)C(=O)N[C@@H](CCCCN)C(=O)N[C@@H](Cc1ccc(O)cc1)C(=O)N[C@@H](CC(C)C)C(=O)N[C@@H](C)C(=O)N[C@@H](C)C(=O)N[C@H](C(=O)N[C@@H](CC(C)C)C(=O)NCC(=O)N[C@@H](CCCCN)C(=O)N[C@@H](CCCNC(=N)N)C(=O)N[C@@H](Cc1ccc(O)cc1)C(=O)N[C@@H](CCCCN)C(=O)N[C@@H](CCC(N)=O)C(=O)N[C@@H](CCCNC(=N)N)C(=O)N[C@H](C(=O)N[C@@H](CCCCN)C(=O)N[C@@H](CC(N)=O)C(=O)N[C@@H](CCCCN)C(N)=O)C(C)C)C(C)C)C(C)C`, the Emax result in test [1] is “inactive”. The Kb in test [4] is 0.011 µM. Also, the EC50 entry in test [2] is listed as “Not Active”. Besides, the IC50 in test [3] came out at 0.0567 µM.
In the case of `CC[C@H](C)[C@H](NC(=O)CNC(=O)[C@H](CC(=O)O)NC(=O)[C@H](CO)NC(=O)[C@@H](N)Cc1cnc[nH]1)C(=O)N1Cc2ccccc2C1C(=O)N[C@H](C(=O)N[C@@H](CC(=O)O)C(=O)N[C@@H](CO)C(=O)N[C@@H](Cc1ccc(O)cc1)C(=O)N[C@@H](CO)C(=O)N[C@@H](CCCNC(=N)N)C(=O)N[C@@H](Cc1ccc(O)cc1)C(=O)N[C@@H](CCCNC(=N)N)C(=O)N[C@@H](CCCCN)C(=O)N[C@@H](CCC(N)=O)C(=O)N[C@@H](CCSC)C(=O)N[C@@H](C)C(=O)N[C@H](C(=O)N[C@@H](CCCCN)C(=O)N[C@@H](CCCCN)C(=O)N[C@@H](Cc1ccc(O)cc1)C(=O)N[C@@H](CC(C)C)C(=O)N[C@@H](C)C(=O)N[C@@H](C)C(=O)N[C@H](C(=O)N[C@@H](CC(C)C)C(N)=O)C(C)C)C(C)C)[C@@H](C)O` (stereo partly specified), the Emax result in test [1] is “inactive”. Further, the EC50 entry in test [2] is on record as “Not Active”. Further, in test [3], the IC50 amounted to 3.59 µM.
